Measured values reported in ChEMBL document CHEMBL5678802, “Small-molecule p21-activated kinase inhibitor PF-3758309 is a potent inhibitor of oncogenic signaling and tumor growth” (Proc Natl Acad Sci U S A, 2010).
The source made the active and inactive calls. No cut-off for these calls is given here.

Key:
[1] = test system: SU.86.86; assay: Antiproliferative activity against human SU-86-86 cells assessed as inhibition of cell proliferation incubated for 3 days by CellTiter-Glo Luminescent Cell Viability Assay; type: functional, cell-based; details: SU.86.86, 72 h
How it was run: (§1)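 Cells of each line were plated in 384-well plates on day 1 and exposed to compound from day 2 for 3 days. On day 5 all medium was aspirated. Viable cell number was read by CellTiter-Glo luminescence, which quantifies cellular ATP.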

[2] = test system: SW-403; assay: Antiproliferative activity against human SW403 cells assessed as inhibition of cell proliferation incubated for 3 days by CellTiter-Glo Luminescent Cell Viability Assay; type: functional, cell-based; details: SW-403, 72 h; how it was run: as §1
[3] = Drug concentration in nude mouse plasma xenografted with human HCT-116 cells at 1.1 mg/kg administered via pump for 9 days by LC-MS/MS analysis; type: ADME, organism-based; details: time 9 day
[4] = test system: HCT-116; assay: Antitumor activity against human HCT-116 cells xenografted in nude mouse assessed as reduction in BAD phosphorylation at S112 residue at 15 to 150 mg/kg/day administered via pump for 18 hrs by Reverse-Phase protein array analysis; type: functional, organism-based; details: dose 15-150 mg/kg/day
[5] = test system: HCT-15; assay: Antiproliferative activity against human HCT-15 cells assessed as inhibition of cell proliferation incubated for 3 days by CellTiter-Glo Luminescent Cell Viability Assay; type: functional, cell-based; details: HCT-15, 72 h
How it was run: (§2)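 Cancer cell lines seeded in 384-well plates on day 1; compound added on day 2 and left for 3 days. On day 5 all medium was aspirated, and viable cells were quantified by CellTiter-Glo luminescence, which measures cellular ATP. Dose-dependent effects on proliferation were determined.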

[6] = molecular target: Serine/threonine-protein kinase PAK 4 (Homo sapiens, UniProt O96013)
Serine/threonine-protein kinase PAK 4, sequence (O96013 whole entry, looked up): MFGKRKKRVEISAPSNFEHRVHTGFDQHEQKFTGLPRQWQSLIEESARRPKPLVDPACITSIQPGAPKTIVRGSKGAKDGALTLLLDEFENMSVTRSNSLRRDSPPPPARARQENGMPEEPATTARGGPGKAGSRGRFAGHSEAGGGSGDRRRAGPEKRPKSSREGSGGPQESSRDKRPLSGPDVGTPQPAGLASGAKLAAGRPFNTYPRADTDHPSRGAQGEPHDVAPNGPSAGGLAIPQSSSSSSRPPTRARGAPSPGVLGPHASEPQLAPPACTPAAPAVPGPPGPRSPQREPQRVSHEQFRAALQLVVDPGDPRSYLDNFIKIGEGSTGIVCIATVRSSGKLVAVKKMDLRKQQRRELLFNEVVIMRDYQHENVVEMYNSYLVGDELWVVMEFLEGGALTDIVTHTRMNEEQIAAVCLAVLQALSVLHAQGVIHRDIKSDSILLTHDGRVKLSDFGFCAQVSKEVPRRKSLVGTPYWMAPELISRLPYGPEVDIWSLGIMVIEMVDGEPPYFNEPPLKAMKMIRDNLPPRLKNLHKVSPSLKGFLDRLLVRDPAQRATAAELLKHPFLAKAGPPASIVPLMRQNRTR

[7] = molecular target: T1, Receptor-type tyrosine-protein kinase FLT3 (Homo sapiens, UniProt P36888); assay: Inhibition of human FLT3 in presence of ATP by cellular assay
T1 sequence (P36888 whole entry): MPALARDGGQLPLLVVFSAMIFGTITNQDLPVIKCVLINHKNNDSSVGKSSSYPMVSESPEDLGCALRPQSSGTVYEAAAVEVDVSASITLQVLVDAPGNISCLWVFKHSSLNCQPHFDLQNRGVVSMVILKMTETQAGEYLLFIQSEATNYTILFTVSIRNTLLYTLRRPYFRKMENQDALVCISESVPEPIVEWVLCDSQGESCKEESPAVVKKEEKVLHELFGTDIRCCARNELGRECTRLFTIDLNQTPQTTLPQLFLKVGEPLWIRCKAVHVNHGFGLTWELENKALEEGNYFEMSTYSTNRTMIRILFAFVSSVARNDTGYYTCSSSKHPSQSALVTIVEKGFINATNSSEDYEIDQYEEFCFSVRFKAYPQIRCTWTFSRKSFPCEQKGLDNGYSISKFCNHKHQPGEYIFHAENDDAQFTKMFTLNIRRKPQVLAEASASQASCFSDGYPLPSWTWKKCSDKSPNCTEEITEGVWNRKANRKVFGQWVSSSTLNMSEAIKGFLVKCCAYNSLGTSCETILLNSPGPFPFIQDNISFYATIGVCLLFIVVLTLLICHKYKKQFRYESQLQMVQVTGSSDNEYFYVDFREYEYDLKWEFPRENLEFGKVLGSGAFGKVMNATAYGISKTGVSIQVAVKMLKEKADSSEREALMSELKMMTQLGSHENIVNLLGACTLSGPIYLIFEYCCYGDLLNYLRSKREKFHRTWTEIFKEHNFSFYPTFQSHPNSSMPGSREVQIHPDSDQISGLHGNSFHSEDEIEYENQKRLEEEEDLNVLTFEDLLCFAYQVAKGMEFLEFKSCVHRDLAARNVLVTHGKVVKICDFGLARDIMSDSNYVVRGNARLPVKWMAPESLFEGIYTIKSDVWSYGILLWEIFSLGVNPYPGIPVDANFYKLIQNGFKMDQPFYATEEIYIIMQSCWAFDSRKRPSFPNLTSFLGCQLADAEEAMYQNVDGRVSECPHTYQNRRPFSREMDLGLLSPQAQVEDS

[8] = test system: HCT-116; assay: Antitumor activity against human HCT-116 cells xenografted in nude mouse assessed as reduction in total Myc level at 15 to 150 mg/kg/day administered via pump for 18 hrs by Reverse-Phase protein array analysis; type: functional, organism-based; details: dose 15-150 mg/kg/day
[9] = test system: Panc 04.03; assay: Antiproliferative activity against human Panc 04.03 cells assessed as inhibition of cell proliferation incubated for 3 days by CellTiter-Glo Luminescent Cell Viability Assay; type: functional, cell-based; details: Panc 04.03, 72 h; how it was run: as §1
[10] = test system: NCI-H1650; assay: Inhibition of anchorage independent cell growth in human NCI-H1650 cells incubated for 6 days by Alamar blue reagent based fluorescence plate reader analysis; type: functional; details: NCI-H1650, 144 h
[11] = molecular target: AMP-activated protein kinase (AMPK) alpha-1/beta-1/gamma-1 (Homo sapiens) (UniProt P54619+Q9Y478+Q13131); assay: Inhibition of human AMPK alpha1/beta1/gamma1 in presence of ATP relative to control; type: protein-complex assay; details: concentration not given here
AMP-activated protein kinase (AMPK) alpha-1/beta-1/gamma-1 (Homo sapiens), sequence (P54619 whole entry): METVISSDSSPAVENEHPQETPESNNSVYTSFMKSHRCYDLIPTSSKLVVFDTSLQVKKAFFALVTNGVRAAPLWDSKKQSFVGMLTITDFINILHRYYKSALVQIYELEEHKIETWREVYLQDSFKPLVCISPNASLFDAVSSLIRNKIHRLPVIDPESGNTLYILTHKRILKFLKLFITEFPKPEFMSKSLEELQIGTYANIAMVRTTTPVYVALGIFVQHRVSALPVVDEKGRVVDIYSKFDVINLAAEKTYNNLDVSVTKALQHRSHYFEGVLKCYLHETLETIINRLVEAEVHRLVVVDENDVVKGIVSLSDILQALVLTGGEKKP
AMP-activated protein kinase (AMPK) alpha-1/beta-1/gamma-1 (Homo sapiens), sequence (Q13131 whole entry partner): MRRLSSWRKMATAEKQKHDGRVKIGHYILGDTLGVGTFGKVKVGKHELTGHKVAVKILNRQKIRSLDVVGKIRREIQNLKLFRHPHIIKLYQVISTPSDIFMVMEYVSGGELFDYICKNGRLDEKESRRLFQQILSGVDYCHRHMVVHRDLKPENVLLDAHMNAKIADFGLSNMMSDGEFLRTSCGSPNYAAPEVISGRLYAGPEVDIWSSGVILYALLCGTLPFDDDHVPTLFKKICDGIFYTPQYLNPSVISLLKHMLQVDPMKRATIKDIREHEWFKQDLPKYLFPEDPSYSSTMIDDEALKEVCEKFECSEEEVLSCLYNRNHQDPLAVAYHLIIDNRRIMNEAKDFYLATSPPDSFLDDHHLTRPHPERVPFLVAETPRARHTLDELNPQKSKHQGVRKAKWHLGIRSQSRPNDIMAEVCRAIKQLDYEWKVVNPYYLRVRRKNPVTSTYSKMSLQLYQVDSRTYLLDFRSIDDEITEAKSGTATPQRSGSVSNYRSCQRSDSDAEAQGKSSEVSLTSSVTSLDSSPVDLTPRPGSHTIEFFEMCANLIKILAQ
AMP-activated protein kinase (AMPK) alpha-1/beta-1/gamma-1 (Homo sapiens), sequence (Q9Y478 2-270 partner limits assumed): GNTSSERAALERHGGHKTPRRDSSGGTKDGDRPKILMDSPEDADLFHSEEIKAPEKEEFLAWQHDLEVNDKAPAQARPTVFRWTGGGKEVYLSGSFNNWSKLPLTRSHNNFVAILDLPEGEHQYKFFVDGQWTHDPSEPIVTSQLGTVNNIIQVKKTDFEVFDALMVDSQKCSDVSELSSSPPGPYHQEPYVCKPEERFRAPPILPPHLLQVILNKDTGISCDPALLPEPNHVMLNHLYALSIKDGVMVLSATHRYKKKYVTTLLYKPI

[12] = test system: MDA-MB-436; assay: Antiproliferative activity against human MDA-MB-436 cells assessed as inhibition of cell proliferation incubated for 3 days by CellTiter-Glo Luminescent Cell Viability Assay; type: functional, cell-based; details: MDA-MB-436, 72 h; how it was run: as §2
[13] = molecular target: Ribosomal protein S6 kinase alpha-2 (Homo sapiens, UniProt Q15349); assay: Inhibition of human RSK3 assessed as inhibition constant in presence of ATP
Ribosomal protein S6 kinase alpha-2, sequence (Q15349 whole entry): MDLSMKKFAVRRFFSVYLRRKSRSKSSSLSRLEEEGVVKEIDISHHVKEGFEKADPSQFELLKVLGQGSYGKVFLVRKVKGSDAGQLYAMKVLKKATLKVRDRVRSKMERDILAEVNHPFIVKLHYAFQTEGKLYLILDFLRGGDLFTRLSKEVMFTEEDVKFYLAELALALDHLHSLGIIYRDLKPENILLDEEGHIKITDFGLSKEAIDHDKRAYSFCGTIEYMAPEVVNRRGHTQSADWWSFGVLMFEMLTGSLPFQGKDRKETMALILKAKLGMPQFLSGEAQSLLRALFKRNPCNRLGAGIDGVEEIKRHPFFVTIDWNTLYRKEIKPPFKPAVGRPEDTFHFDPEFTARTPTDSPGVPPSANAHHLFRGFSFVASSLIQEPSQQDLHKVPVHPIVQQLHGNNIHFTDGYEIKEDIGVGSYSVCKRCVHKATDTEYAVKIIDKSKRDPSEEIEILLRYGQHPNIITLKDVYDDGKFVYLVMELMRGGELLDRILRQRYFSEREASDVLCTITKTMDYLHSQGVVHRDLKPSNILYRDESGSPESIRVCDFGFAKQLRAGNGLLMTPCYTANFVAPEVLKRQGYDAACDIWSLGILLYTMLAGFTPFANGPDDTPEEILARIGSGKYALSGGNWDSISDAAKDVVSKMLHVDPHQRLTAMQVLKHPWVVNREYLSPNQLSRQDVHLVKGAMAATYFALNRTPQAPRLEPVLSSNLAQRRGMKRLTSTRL

[14] = test system: HCT-116; assay: Antiproliferative activity against human HCT-116 cells assessed as inhibition of cell proliferation incubated for 3 days by CellTiter-Glo Luminescent Cell Viability Assay; type: functional, cell-based; details: HCT-116, 72 h; how it was run: as §2
[15] = molecular target: T2, Tyrosine-protein kinase Yes (Homo sapiens, UniProt P07947); assay: Inhibition of human YES1 assessed as inhibition constant in presence of ATP
T2 sequence (P07947 whole entry): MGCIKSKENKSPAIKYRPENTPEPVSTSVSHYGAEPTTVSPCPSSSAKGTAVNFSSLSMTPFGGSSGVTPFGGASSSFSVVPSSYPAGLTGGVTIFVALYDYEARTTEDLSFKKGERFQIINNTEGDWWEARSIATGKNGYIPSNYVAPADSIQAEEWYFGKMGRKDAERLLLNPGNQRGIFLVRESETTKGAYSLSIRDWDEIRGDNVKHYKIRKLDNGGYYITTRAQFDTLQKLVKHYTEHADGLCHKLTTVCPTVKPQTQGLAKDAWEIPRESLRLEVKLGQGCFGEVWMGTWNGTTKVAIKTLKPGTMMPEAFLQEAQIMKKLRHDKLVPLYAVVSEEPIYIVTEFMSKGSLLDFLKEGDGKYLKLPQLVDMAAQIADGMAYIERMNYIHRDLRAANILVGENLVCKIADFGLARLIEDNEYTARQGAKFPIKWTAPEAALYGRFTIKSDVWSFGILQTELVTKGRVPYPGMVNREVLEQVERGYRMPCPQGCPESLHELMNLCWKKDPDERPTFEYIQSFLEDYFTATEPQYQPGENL

[16] = test system: HPAC; assay: Antiproliferative activity against human HPAC cells assessed as inhibition of cell proliferation incubated for 3 days by CellTiter-Glo Luminescent Cell Viability Assay; type: functional, cell-based; details: 72 h; how it was run: as §2
[17] = test system: RKO; assay: Antiproliferative activity against human RKO cells assessed as inhibition of cell proliferation incubated for 3 days by CellTiter-Glo Luminescent Cell Viability Assay; type: functional, cell-based; details: 72 h; how it was run: as §1
[18] = Antiproliferative activity against human Hs 700T cells assessed as inhibition of cell proliferation incubated for 3 days by CellTiter-Glo Luminescent Cell Viability Assay; type: functional, cell-based; details: 72 h; how it was run: as §2
[19] = test system: HCT-116; assay: Antitumor activity against human HCT-116 cells xenografted in nude mouse assessed as reduction in Ki67 at 15 to 25 mg/kg administered orally twice daily by immunohistochemical analysis; type: functional, organism-based; details: dose 15-25 mg/kg, route po, time 3-6 day, TDE = time-dependent effect
[20] = test system: HCC1419; assay: Antiproliferative activity against human HCC1419 cells assessed as inhibition of cell proliferation incubated for 3 days by CellTiter-Glo Luminescent Cell Viability Assay; type: functional, cell-based; details: HCC1419, 72 h; how it was run: as §2
[21] = molecular target: T2, Tyrosine-protein kinase Yes; assay: Inhibition of human YES1 in presence of ATP
[22] = molecular target: Tyrosine-protein kinase Fyn (Homo sapiens, UniProt P06241); assay: Inhibition of human FYN assessed as inhibition constant in presence of ATP
Tyrosine-protein kinase Fyn, sequence (P06241 whole entry): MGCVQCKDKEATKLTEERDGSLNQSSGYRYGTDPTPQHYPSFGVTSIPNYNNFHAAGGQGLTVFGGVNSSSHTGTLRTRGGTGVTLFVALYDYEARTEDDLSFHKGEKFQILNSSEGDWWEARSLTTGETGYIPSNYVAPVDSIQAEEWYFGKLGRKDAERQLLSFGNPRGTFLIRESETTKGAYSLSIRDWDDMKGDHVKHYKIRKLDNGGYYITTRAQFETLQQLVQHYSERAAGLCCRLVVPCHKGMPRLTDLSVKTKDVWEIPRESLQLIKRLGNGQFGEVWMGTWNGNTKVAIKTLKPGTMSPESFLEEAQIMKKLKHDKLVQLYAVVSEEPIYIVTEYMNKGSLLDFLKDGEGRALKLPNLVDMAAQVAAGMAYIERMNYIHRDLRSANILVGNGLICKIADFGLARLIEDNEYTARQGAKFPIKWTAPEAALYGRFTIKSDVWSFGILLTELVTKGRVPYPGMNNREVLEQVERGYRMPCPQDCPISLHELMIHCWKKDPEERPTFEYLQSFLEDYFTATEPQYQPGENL

For `Cc1nc(Nc2n[nH]c3c2CN(C(=O)N[C@H](CN(C)C)c2ccccc2)C3(C)C)c2sccc2n1` [PF-03758309], the IC50 [1] was 898 nM, the IC50 [2] was 2.2 nM and the concentration at 216 h [3] was 5.6 ng/mL. For the same compound, the Activity [4] was “Active”, the IC50 [5] was 10000 nM and the T1/2 [6] was 1.13 min. For the same compound, the IC50 [7] was 407 nM, the Activity [8] was “Active” and the IC50 [9] was 347 nM. The IC50 [10] was 5.57 nM, the inhibition [11] was 101% and the IC50 [12] was 0.79 nM. The Ki [13] was 11 nM, the IC50 [14] was 2.4 nM and the Ki [15] was 43 nM. It also gave an IC50 [16] of 265 nM, an IC50 [17] of 1.8 nM and an IC50 [18] of 2380 nM. For the same compound, the Activity [19] was “Tde”, the IC50 [20] was 0.79 nM and the IC50 [21] was 47 nM. For the same compound, the Ki [22] was 26 nM.
